The source of these data is article PMC3448962 (Biochemical pharmacology, 2012).

The subject of data set [1] is human AGP. Description: in vitro. To be noted: pH 7.4, Ki.
Data set [2] concerns human AGP. Description: Fluorometric probe displacement assay. As to conditions: for displacement of BODIPY-PL2 from AGP: probe BODIPY-PL2.
The subject of data set [3] is human AGP. Briefly: in vitro. As to conditions: pH 7.4.
The conditions of data set [4]: rats; cited from earlier work.
For data set [5] the following is noted: human plasma; equilibrium dialysis; cited from earlier work.
For data set [6] the following is noted: cited from earlier work.
Data set [7] concerns human α-1-acid glycoprotein (AGP). Briefly: Fluorometric probe displacement assay. As to conditions: human.
Data set [8] has as its system human AGP. Description: Isothermal titration calorimetry. The class given is binding. To be noted: for Kd: 25 °C. The gist of the method: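 Human AGP (63 μM) in 20 mM HEPES pH 7.0, degassed, was titrated with 80 × 3-μL injections of 10–13 mM test compound at 240-s intervals, stirred at 307 rpm. Runs were at 37 °C, with one compound also at 15, 20, 25 and 30 °C. Delipidation was on lipidex 1000 in 20 mM HEPES pH 7.4 at 37 °C. Heat of dilution was subtracted, and n and ΔH came from a one-set-of-sites fit.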

In data set [9] the test system is human AGP. Briefly: Surface plasmon resonance. The class given is binding. To be noted: for SPR binding response at single concentrations: 100 μM and 300 μM of each compound. The gist of the method:
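AGP was thiol-coupled (PDEA/EDC, MES pH 5.0) to a CM5 chip at 5000 RU, with PBS pH 7.4 running buffer at 25 °C. Compound series were 3-fold dilutions from 3 mM, plus single 100 and 300 μM injections, at 50 μL/min: 30 s association, 60 s dissociation. Response was read 10 s before association ended, reference-subtracted and MW-normalised. Glycine pH 1.7 regenerated the chip; chlorpromazine served as surface control. Runs were done ≥3 times.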

Data set [10] has as its system human AGP. Briefly: Fluorometric assay: direct titration of fluorescent probe into AGP. As to conditions: for binding to AGP by direct fluorometric titration: emission did not plateau where seen, no Kd derived.
For data set [11] the following is noted: cited from earlier work. The source holds these as a separate data set.

Like-named read-outs stand apart in the source and are kept apart here. Where a SMILES comes first, the peptide text is derived from it. Bridges are numbered along the chain shown (N, C = ends). [ ]: non-standard residue; d: D form. The star is where a group is joined. X1 = CC[C@H](C)CCCCC(=O)*; Dab = NCC[C@H](N)C(=O)O Where only a bound is given, the exact number is not on record here.

For `CN(C)CCCN1c2ccccc2Sc2ccc(Cl)cc21` [Chlorpromazine], the values for the Ki at 2 min in the data set with human AGP [1] (displacement of ANS), in the data set with human AGP [1] (displacement of AO) and with human AGP [1] (displacement of NR) were 0.14 ± 0.01 µM, 2.8 ± 0.2 µM and 0.67 ± 0.05 µM, respectively. In the data set with human AGP [2], the “displacement of BODIPY-PL2 from AGP” value is reported as “able to compete with BODIPY-PL2”.
Consider `CCN(CC)c1ccc2nc3c4ccccc4c(=O)cc-3oc2c1` [NR, Nile Red], for which the Kd at 2 min with human AGP [3] stood at 0.91 ± 0.2 µM.
In the case of `CC[C@H](C)CCCCC(=O)N[C@@H](CCN)C(=O)N[C@H](C(=O)N[C@@H](CCN)C(=O)N[C@H]1CCNC(=O)[C@H]([C@@H](C)O)NC(=O)[C@H](CCN)NC(=O)[C@H](CCN)NC(=O)[C@H](CC(C)C)NC(=O)[C@@H](CC(C)C)NC(=O)[C@H](CCN)NC1=O)[C@@H](C)O` [Colistin, colistin] (X1-[Dab]T[Dab][Dab][Dab][dL]L[Dab][Dab]T; lactam 4-C (inferred); N-terminus assumed), the plasma protein binding in data set [4] is 55–57%. Further, the bound to plasma result in data set [5] is listed as “over 50%”. In data set [6], the “level of plasma protein binding in neutropenic infected mice compared to healthy mice” value is “greater”. In the data set with human AGP [2], the “displacement of BODIPY-PL2 from AGP” value was “unable to produce any discernible displacement”. Also, the Ki was greater than 200 µM in [7] (Ki values (text summary over probes), titration of probe-AGP solutions) and 351 ± 188 µM in [7] (Ki, displacement of ANS, probe ANS, 20°C, mean ± SE, n = 3 unless otherwise indicated, ND = not detected).
colistin methanesulfonate [CMS]: the “binding affinity for AGP by ITC” value with human AGP [8] was “no detectable binding affinity”. Further, in the data set on human AGP [9], the “SPR binding response at single concentrations” value (“SPR binding response” below) is “very poor responses”. Also, the “concentration dependence of SPR binding” value with human AGP [9] (concentration series 3 mM to 1.3 μM) is recorded as “not concentration dependent”. Further, the “ability to displace the probes” value in the data set on human AGP [2] (ANS, Auramine O, Nile Red) is listed as “no ability to displace any of the probes”.
Take “[Dansyl-Lys]^1 polymyxin B3 [[Dansyl-Lys^1]PmB3]”: the “binding to AGP by direct fluorometric titration” value (from here on “binding to AGP”) in the data set with human AGP [10] was “weak AGP affinity”.
Take “2-(4,4-difluoro-5-methyl-4-bora-3a,4a-diaza-s-indacene-3-dodecanoyl)-1-hexadecanoyl-sn-glycero-3-phosphocholine [BODIPY-PL2]”: the “binding to AGP” value in the data set on human AGP [10] is listed as “apparent weak affinity”.
Polymyxin B [PmB]: the Kd with human AGP [8] (read-out: Kd, delipidated AGP, delipidated sample) came to 210 µM; in the data set on human AGP [8] (read-out: Kd, non-delipidated AGP, non-delipidated sample), 103 µM. Moreover, in the data set with human AGP [9], the “SPR binding response” value was “highest response”. Besides, in data set [5], the bound to plasma result was “over 50%”. Also, in [11] (critically ill septic patients), the “plasma protein binding, critically ill septic patients” value is “more than 90%”. In addition, in data set [11] (healthy subjects), the “plasma protein binding, healthy subjects” value was “around 56%”. Further, the “displacement of BODIPY-PL2 from AGP” value in the data set with human AGP [2] is listed as “unable to produce any discernible displacement”. Moreover, the inhibitory constant (Ki) was greater than 200 µM in the data set with human AGP [2] (read-out: Ki values (text summary over probes), titration of probe-AGP solutions) and 225 ± 49 µM with human AGP [2] (read-out: Ki, displacement of ANS, probe ANS, 20°C, mean ± SE, n = 3 unless otherwise indicated, ND = not detected).
Take `CCCCCCCCCCCCCCCC(=O)OC[C@H](COP(=O)(O)OCCNC(=O)CCc1ccc2n1[B-](F)(F)[N+]1=C(C)C=C(C)C1=C2)OC(=O)CCCCCCCCCCCCCCC.CCN(CC)CC` [BODIPY-PL1, N-(4,4-difluoro-5,7-dimethyl-4-bora-3a,4a-diaza-s-indacene-3-propionyl)-1,2-dihexa-decanoyl-sn-glycero-3-phosphoethanolamine, triethylammonium salt]: in the data set on human AGP [10], the “binding to AGP” value is “no fluorescence emission observed”.
Take Colistin nona-peptide [colistin NP]: the “binding affinity for AGP by ITC” value with human AGP [8] is listed as “no detectable binding affinity”. The “SPR binding response” value in the data set with human AGP [9] is “very poor responses”.
`O=S(=O)(O)c1cccc2cccc(Nc3ccccc3)c12` [ANS, 1-anilino-8-naphthalene sulfonic acid] returned a Kd at 2 min in the data set on human AGP [10] (human, pH 7.4) of 0.87 ± 0.07 µM.
